Measured values pooled from the literature.
Protocols differ between the studies behind these lines.
ST14: Suppressor of tumorigenicity 14 protein (ST14, Homo sapiens, UniProt Q9Y5Y6)
CDK2 with cyclin A2: Cyclin-dependent kinase 2, with cyclin A2 (CDK2, Homo sapiens, UniProt P24941)
TEK: Angiopoietin-1 receptor (TEK, Homo sapiens, UniProt Q02763)

SMILES | target | effect on | mode | method | concentration | quantity | result
N=C(N)NCCC[C@H](NC(=O)[C@H](CCC1CCCCC1)NC(=O)[C@H](Cc1cscn1)NC(=O)CCc1ccccc1)C(=O)c1nc2ccccc2s1 | ST14 | enzyme activity | inhibitor |  | 0.1 µM | remaining activity | 5%
COc1cc(-c2cncc3c2CN(C)Cc2cc(N4CCNCC4)ccc2-3)cc(OC)c1OC | Protein kinase C eta type (PRKCH, Homo sapiens, UniProt P24723) | enzyme activity | inhibitor |  | 1 µM | remaining activity | 115%
CC(=O)Nc1c(N)nc(SCC(=O)N/N=C/c2ccc([N+](=O)[O-])cc2)[nH]c1=O | CDK2 with cyclin A2 | enzyme activity | inhibitor |  | 10 nM | inhibition | 15%
N=C(N)NCCC[C@H](NC(=O)[C@H](Cc1ccc(C(=O)c2ccccc2)cc1)NC(=O)[C@H](Cc1cscn1)NC(=O)CCc1ccccc1)C(=O)c1nc2ccccc2s1 | ST14 | enzyme activity | inhibitor |  | 0.1 µM | remaining activity | 89%
Cc1cc([C@@H](C)Nc2ccccc2C(=O)O)c2nc(N3CCC(F)(F)CC3)c(C#N)c(=O)n2c1 | Serine/threonine-protein kinase pim-1 (PIM1, Homo sapiens, UniProt P11309) | binding |  | competition with immobilised ligand | 10 µM | remaining binding | 100%
CC(=O)Nc1c(N)nc(SCC(=O)NN)[nH]c1=O | CDK2 with cyclin A2 | enzyme activity | inhibitor |  | 200 pM | inhibition | 3.98%
N=C(N)NCCC[C@H](NC(=O)[C@@H](CC1CCCCC1)NC(=O)[C@H](Cc1cscn1)NC(=O)CCc1ccccc1)C(=O)c1nc2ccccc2s1 | ST14 | enzyme activity | inhibitor |  | 0.1 µM | remaining activity | 95%
C=CC(=O)N1CCC(COCC(=O)N2CCN(c3nc(-c4cnc(N)nc4C(F)F)nc(N4CCOC[C@@H]4C)n3)CC2)CC1 | TEK | binding |  | competition with immobilised ligand | 1 µM | remaining binding | 100%
CNC(=O)c1cc(Oc2ccc(NC(=O)Nc3ccc(Cl)c(C(F)(F)F)c3)cc2)ccn1 | CDK2 with cyclin A2 | enzyme activity | inhibitor |  | 200 pM | inhibition | 12.3%
CNc1ncc2c(/C=C/C(=O)N3CCC(OC)CC3)nn(Cc3cccc(C(F)(F)F)c3)c2n1 | TEK | enzyme activity | inhibitor | radiometric | 1 µM | remaining activity | 98%
